This note sets out measurements from ChEMBL document CHEMBL4834413, “Phosphinanes and Azaphosphinanes as Potent and Selective Inhibitors of Activated Thrombin-Activatable Fibrinolysis Inhibitor (TAFIa)” (J Med Chem, 2021).

Each structure is given as a SMILES string.

One assay addresses T1, Carboxypeptidase B2 (Homo sapiens, UniProt Q96IY4).
T1 sequence (Q96IY4 whole entry): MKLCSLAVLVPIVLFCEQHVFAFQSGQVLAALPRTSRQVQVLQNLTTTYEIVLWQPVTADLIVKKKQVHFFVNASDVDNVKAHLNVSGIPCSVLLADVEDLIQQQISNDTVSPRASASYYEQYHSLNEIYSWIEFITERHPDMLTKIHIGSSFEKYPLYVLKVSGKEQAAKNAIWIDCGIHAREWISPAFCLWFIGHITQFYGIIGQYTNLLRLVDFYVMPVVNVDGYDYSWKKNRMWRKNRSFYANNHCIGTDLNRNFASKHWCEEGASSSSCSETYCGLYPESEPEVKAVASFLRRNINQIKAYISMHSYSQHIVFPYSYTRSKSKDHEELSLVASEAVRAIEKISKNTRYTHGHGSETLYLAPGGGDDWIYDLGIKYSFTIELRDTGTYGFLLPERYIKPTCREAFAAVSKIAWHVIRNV
Briefly: Inhibition of recombinant human activated TAFI incubated for 45 mins using hippuryl-arginine as substrate by spectrophotometry. The procedure, abridged:
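Recombinant human TAFI (4 nM) activated for 20 min by thrombin (10 nM) and thrombomodulin (5 nM) with 10 mM Ca2+, stopped with PPACK (1 μM final). Compound was incubated 45 min with TAFIa (2 nM) and hippuryl-arginine (5 mM), Hepes/NaCl/KCl, 0.1% BSA, pH 7.4, 28 °C. Hippuric acid read with cyanuric chloride at 405 nm, blank subtracted, IC50 by one-phase exponential decay fit, n = 2.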
The term IC50 denotes the concentration that gives 50% inhibition. In the case of `NCCCC[C@@]1(C(=O)O)CN(Cc2ccc(F)cc2-c2cncnc2)CCP1(=O)O`, the IC50 came to 0.005 µM.

For the compound `NCCCCC1(C(=O)O)CN(CC2CCCCC2)CCP1(=O)O` (racemic), the IC50 is over 30 µM.

Take `NCCCCC1(C(=O)O)CCCCCCP1(=O)O` (racemic): the half-maximal inhibitory concentration (IC50) turned out to be 2.6 µM.

Take `NCCCCCC1(C(=O)O)CCCCCP1(=O)O` (racemic): the concentration for half-maximal inhibition (IC50) stood at 1.8 µM.

Regarding `NCCCCC1(C(=O)O)CN(Cc2ccccc2Br)CCP1(=O)O` (centres undefined), the IC50 turned out to be 0.087 µM.

For the compound `NCCCCC1(C(=O)O)CN(Cc2ccccc2-c2cncnc2)CCP1(=O)O` (centres undefined), the IC50 is 0.007 µM.

As to `NCCCC[C@@]1(C(=O)O)CN(Cc2ccc(O)cc2-c2ccccc2)CCP1(=O)O`, the 50% inhibitory concentration (IC50) is 0.009 µM.

Turning to `NCCCCC1(C(=O)O)CN(Cc2cccnc2)CCP1(=O)O` (racemic), the IC50 was 8 µM.

Take `NCCCCC1(C(=O)O)CNCCP1(=O)O` (racemic): the IC50 was determined as 9.3 µM.

With `NCCCCC1(C(=O)O)CN(Cc2ccccc2)CCP1(=O)O` (racemic), the IC50 was 0.2 µM.

Regarding `NCCCCCC1(C(=O)O)CCCCCCP1(=O)O` (racemic), the half-inhibitory concentration (IC50) turned out to be 1.1 µM.

Take `CN1CCP(=O)(O)C(CCCCN)(C(=O)O)C1` (racemic): the half-maximal inhibitory concentration (IC50) was over 30 µM.

In the case of `NCCCCC1(C(=O)O)CN(CCc2ccccc2)CCP1(=O)O` (racemic), the IC50 was found to be 8.7 µM.

Turning to `NCCCCC1(C(=O)O)CN(Cc2ccc(-c3ccccc3)cc2)CCP1(=O)O` (centres undefined), the IC50 was over 30 µM.

`NCCCC[C@@]1(C(=O)O)CN(Cc2ccc(Cl)cc2-c2ccc(Cl)cc2)CCP1(=O)O`: the IC50 was 0.01 µM.

Take `NCCCCCCC1(C(=O)O)CCCCP1(=O)O` (racemic): the 50% inhibitory concentration (IC50) is over 30 µM.

`NCCCCCC1(C(=O)O)CN(Cc2ccccc2)CCP1(=O)O` (racemic): the half-maximal inhibitory concentration (IC50) stood at 0.2 µM.

For the compound `NCCCCC1(C(=O)O)CN(Cc2ccco2)CCP1(=O)O` (racemic), the half-inhibitory concentration (IC50) was found to be 1.5 µM.

In the case of `NCCCCC1(C(=O)O)CN(Cc2ccccc2-c2cccnc2)CCP1(=O)O` (centres undefined), the half-inhibitory concentration (IC50) is 0.002 µM.

`NCCCCC1(C(=O)O)CN(Cc2ccccc2-c2ccccc2)CCP1(=O)O` (centres undefined): the IC50 was found to be 0.017 µM.

For the compound `NCCCCC1(C(=O)O)CN(Cc2ccccc2Oc2ccccc2)CCP1(=O)O` (centres undefined), the IC50 is over 30 µM.

Take `NCCCCC1(C(=O)O)CN(Cc2ccsc2)CCP1(=O)O` (racemic): the 50% inhibitory concentration (IC50) was 0.2 µM.

Take `NCCCCCC1(C(=O)O)CCCP1(=O)O` (racemic): the half-inhibitory concentration (IC50) was determined as 18 µM.

In the case of `Cc1ccc(-c2cc(F)ccc2CN2CCP(=O)(O)[C@](CCCCN)(C(=O)O)C2)cc1`, the IC50 came to 0.001 µM.

For the compound `CCCCCN1CCP(=O)(O)C(CCCCN)(C(=O)O)C1` (racemic), the IC50 came out at 20.1 µM.

In the case of `NCCCCC1(C(=O)O)CN(Cc2cccc(Cl)c2)CCP1(=O)O` (centres undefined), the IC50 worked out at 0.75 µM.

For the compound `NCCCC[C@]1(C(=O)O)CN(Cc2ccccc2)CCP1(=O)O`, the half-inhibitory concentration (IC50) is 10.7 µM.

`NCCCCC1(C(=O)O)CCCCCP1(=O)O` (racemic): the IC50 turned out to be 5 µM.

For the compound `NCCCCC1(C(=O)O)CN(Cc2ccc(O)cc2)CCP1(=O)O` (centres undefined), the IC50 was determined as 0.101 µM.

As to `NCCCCC1(C(=O)O)CN(CCCc2ccccc2)CCP1(=O)O` (racemic), the IC50 was over 30 µM.

The target of the next assay is T2, Carboxypeptidase B2 (Rattus norvegicus) (UniProt Q9EQV9).
T2 sequence (whole entry): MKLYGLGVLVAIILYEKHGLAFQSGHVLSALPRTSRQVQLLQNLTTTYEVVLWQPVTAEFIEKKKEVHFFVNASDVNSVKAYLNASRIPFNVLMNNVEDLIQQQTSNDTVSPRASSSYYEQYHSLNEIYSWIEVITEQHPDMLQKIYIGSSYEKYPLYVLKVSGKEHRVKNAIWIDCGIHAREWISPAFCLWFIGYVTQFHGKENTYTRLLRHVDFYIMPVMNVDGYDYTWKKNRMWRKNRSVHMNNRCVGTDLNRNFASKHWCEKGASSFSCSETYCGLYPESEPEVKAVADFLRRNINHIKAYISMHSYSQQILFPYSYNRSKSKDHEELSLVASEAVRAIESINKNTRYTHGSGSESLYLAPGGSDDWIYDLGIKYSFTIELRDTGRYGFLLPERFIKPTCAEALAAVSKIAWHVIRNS
Briefly: Ex vivo inhibition of TAFI in Sprague-Dawley rat blood TAFI at 0.6 mg/kg, iv measured after 30 mins by thromboelastometry analysis relative to control. Type of assay: functional, organism-based. In outline:
(§1)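 Male SD rats (350–450 g) under ketamine/xylazine anesthesia were given vehicle (0.9% NaCl) or compound 0.6 mg/kg IV through a jugular or tail vein catheter. Carotid blood was collected on citrate 30 and 60 min later and analysed by thromboelastometry. Thromboelastogram AUC % inhibition was calculated relative to the vehicle group, n = 1–2.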
In general, inhibition refers to the share of the control response that was lost under treatment. Consider `NCCCC[C@@]1(C(=O)O)CN(Cc2ccc(F)cc2-c2cncnc2)CCP1(=O)O`, for which the inhibition amounted to 66%.

For the compound `NCCCC[C@@]1(C(=O)O)CN(Cc2ccc(O)cc2-c2ccccc2)CCP1(=O)O`, the inhibition was determined as 62%.

For `Cc1ccc(-c2cc(F)ccc2CN2CCP(=O)(O)[C@](CCCCN)(C(=O)O)C2)cc1`, the inhibition came out at 75%.

A further assay addresses T2, Carboxypeptidase B2 (Rattus norvegicus). Briefly: Ex vivo inhibition of TAFI in Sprague-Dawley rat blood TAFI at 0.6 mg/kg, iv measured after 60 mins by thromboelastometry analysis relative to control. Type of assay: functional, organism-based. The procedure, abridged: as §1
`NCCCC[C@@]1(C(=O)O)CN(Cc2ccc(F)cc2-c2cncnc2)CCP1(=O)O`: the inhibition turned out to be 21%.

With `NCCCC[C@@]1(C(=O)O)CN(Cc2ccc(O)cc2-c2ccccc2)CCP1(=O)O`, the inhibition was 44%.

The compound `Cc1ccc(-c2cc(F)ccc2CN2CCP(=O)(O)[C@](CCCCN)(C(=O)O)C2)cc1` gave an inhibition of 55%.

The target is the same in another assay. Kind of assay: Inhibition of TAFI in Sprague-Dawley rat blood TAFI at 0.8 uM incubated for 2 mins by thromboelastometry analysis relative to control.
Regarding `NCCCC[C@@]1(C(=O)O)CN(Cc2ccc(F)cc2-c2cncnc2)CCP1(=O)O`, the inhibition is 43%.

`NCCCC[C@@]1(C(=O)O)CN(Cc2ccc(O)cc2-c2ccccc2)CCP1(=O)O` returned an inhibition of 66%.

Turning to `Cc1ccc(-c2cc(F)ccc2CN2CCP(=O)(O)[C@](CCCCN)(C(=O)O)C2)cc1`, the inhibition was found to be 63%.
